In paper PMC7233196 (ACS chemical biology, 2020) one finds Kd data, which are given here for one compound.

The Kd is the constant that tells how readily two partners part at equilibrium.

Common to all, as to experiment: BRET ratio titration, purified sensor
Holding throughout (type): binding
Background: BRET reads energy transfer from a luciferase to a nearby fluorophore.

The target of test [1] is tVYN-NtΔ (NtYcgRΔ). The conditions noted are these: read-out: KD(nM)^a; 3 nM sensor; pH 7.2, 100 mM KCl, 10 mM DTT, 0.1% BSA, 28 °C; Hill fit. An outline of the steps: (§1)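 Coelenterazine-h substrate (60 μM in HEPES/KCl/300 mM ascorbate, pre-equilibrated ≥30 min at RT) added, 20 μL into 100 μL. Emission read at 460 and 530 nm, 28 °C, every 30 s for 10 min. BRET ratio taken at 2 min.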

The target of test [2] is tVYN-Nt (NtYcgR). Particulars: read-out: KD(nM)^a; 3 nM sensor; pH 7.2, 100 mM KCl, 10 mM DTT, 0.1% BSA, 28 °C; Hill fit. An outline of the steps: as §1
In test [3] the target is T1, VYN-Ec (EcYcgR) (Escherichia coli, UniProt P76010).
T1 sequence (P76010 1-244): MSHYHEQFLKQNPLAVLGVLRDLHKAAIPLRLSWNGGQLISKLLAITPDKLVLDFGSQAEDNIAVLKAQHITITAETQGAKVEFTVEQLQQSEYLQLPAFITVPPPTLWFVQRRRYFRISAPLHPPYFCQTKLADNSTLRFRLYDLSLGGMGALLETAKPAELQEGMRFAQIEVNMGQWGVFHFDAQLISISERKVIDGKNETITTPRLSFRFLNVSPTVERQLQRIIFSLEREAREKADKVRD
An outline of the steps: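 Coelenterazine-h prepared at 60 μM in HEPES/KCl/300 mM ascorbate (≥30 min RT), then added. Emission at 460 and 530 nm read at 30 s intervals for 10 min, 28 °C; BRET ratio taken 2 min post-substrate.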

For test [4], the target named is Vcp229-Nt (NtYcgR). The conditions noted are these: read-out: KD(nM)^a; 3 nM sensor; pH 7.2, 100 mM KCl, 10 mM DTT, 0.1% BSA, 28 °C; Hill fit. An outline of the steps:
as §1

The target in test [5] is tVYN-Tb (TbYcgR). The conditions noted are these: read-out: KD(nM)^a; 3 nM sensor; pH 7.2, 100 mM KCl, 10 mM DTT, 0.1% BSA, 28 °C; Hill fit. An outline of the steps: as §1
Test [6] concerns the target VYN-Tb (TbYcgR). Particulars: read-out: KD(nM)^a; 3 nM sensor; pH 7.2, 100 mM KCl, 10 mM DTT, 0.1% BSA, 28 °C; Hill fit. An outline of the steps:
as §1

Test [7] concerns the target Vcp157-Cp (CpYcgR). The conditions noted are these: read-out: KD(nM)^a; 3 nM sensor; pH 7.2, 100 mM KCl, 10 mM DTT, 0.1% BSA, 28 °C; Hill fit. An outline of the steps:
as §1

Test [8] addresses Vcp173-Nt (NtYcgR). The conditions noted are these: read-out: KD(nM)^a; 3 nM sensor; pH 7.2, 100 mM KCl, 10 mM DTT, 0.1% BSA, 28 °C; Hill fit. An outline of the steps: as §1
Test [9] concerns the target VYN-Nt (NtYcgR). Particulars: read-out: KD(nM)^a; 3 nM sensor; pH 7.2, 100 mM KCl, 10 mM DTT, 0.1% BSA, 28 °C; Hill fit. An outline of the steps:
as §1

SMILES strings stand for the structures.

With `Nc1nc2c(ncn2[C@@H]2O[C@@H]3COP(=O)(O)O[C@H]4[C@@H](O)[C@H](n5cnc6c(=O)[nH]c(N)nc65)O[C@@H]4COP(=O)(O)O[C@H]3[C@H]2O)c(=O)[nH]1` [c-di-GMP], the Kd in test [1] is 54 ± 4 nM; in test [2], 20 ± 1 nM; in test [3], 50 ± 4 nM; in [4] it was 14 ± 1 nM; in test [5] it was 12 ± 1 nM; in [6], 8 ± 0.4 nM. In addition, the Kd came to 96 ± 6 nM in test [7], 17 ± 4 nM in [8] and 14 ± 4 nM in [9].
